# Compound activity deposited in PubChem BioAssay by several laboratories.
# An excerpt weighted towards active compounds, which were near 3.7% of everything screened.
# SR-BI HDL uptake: blocks mouse SR-BI lipid uptake from DiI-HDL; Q61009; AID 488896; inhibition, % at 12.5 µM; ldlA[mSR-BI] CHO cells, DiI-HDL uptake fluorescence, 3 h; 320,000 compounds, 0.96% hits;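 active = mean replicate inhibition of at least 70% and a set share of replicates each scoring 70 or more; inconclusive = meets just one of the two criteria; inactive = fails both criteria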;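 note: 0% = median of neutral control wells and 100% = median of positive control wells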
# GAA850 FXN act: activators of GAA850 frataxin (FXN) promoter. HEK293 lucGAA850 FXN promoter luciferase reporter, 24 h; percent of 10 µM SAHA response. activation, % at 6 µM. 360,000 compounds, 0.56% hits. AID 540364;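 active = activation above the average of all compounds screened plus 3 SD, cutoff fixed separately per campaign, cut at about 7.5% in these data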;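 note: 0% = DMSO wells and 100% = 10 µM SAHA wells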
# AHR act: human AHR activation | AHR-responsive luciferase reporter cells, luminescence | activation, % at 5 µM | 320,000 compounds, 2.5% hits | AID 2796; in the data active = activation above about 47%;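 note: 0% = vehicle wells and 100% = reference agonist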
# Target sequence (P35869 whole entry, looked up): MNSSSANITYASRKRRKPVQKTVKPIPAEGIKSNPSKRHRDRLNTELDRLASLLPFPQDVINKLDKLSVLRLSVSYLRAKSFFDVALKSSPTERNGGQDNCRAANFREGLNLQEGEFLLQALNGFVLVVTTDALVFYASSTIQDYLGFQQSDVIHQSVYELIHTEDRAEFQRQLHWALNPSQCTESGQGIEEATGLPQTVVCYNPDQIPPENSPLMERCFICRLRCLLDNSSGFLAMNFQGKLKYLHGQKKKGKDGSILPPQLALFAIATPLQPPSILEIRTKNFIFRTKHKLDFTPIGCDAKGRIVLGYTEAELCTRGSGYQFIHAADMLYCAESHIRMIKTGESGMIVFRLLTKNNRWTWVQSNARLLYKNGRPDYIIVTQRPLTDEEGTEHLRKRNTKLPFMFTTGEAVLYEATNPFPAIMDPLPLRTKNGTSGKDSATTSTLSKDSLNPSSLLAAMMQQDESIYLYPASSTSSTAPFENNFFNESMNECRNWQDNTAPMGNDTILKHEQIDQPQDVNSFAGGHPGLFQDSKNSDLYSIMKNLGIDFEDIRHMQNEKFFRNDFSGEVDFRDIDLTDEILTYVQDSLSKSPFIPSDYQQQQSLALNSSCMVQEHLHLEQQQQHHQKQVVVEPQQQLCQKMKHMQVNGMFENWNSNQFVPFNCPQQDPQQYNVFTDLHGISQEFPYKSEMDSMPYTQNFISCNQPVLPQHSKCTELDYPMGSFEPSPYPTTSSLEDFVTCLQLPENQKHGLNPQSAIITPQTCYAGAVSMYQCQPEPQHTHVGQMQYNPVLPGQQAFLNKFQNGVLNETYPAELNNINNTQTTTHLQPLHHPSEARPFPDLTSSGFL
# JMJD2C inh: inhibitors of human GASC-1 (JMJD2C) demethylase | 330,000 compounds, 0.069% hits | GST-JMJD2C(1-420) H3K9me3 demethylation, DELFIA europium | Q9H3R0 | inhibition, % at 2.35 µM;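 active = more than half of a compound's replicate wells show inhibition beyond 50%, single wells judged on their own value; inconclusive = some, but no more than half, of replicates pass 50% inhibition; inactive = no replicate passes 50% inhibition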;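 note: signal counts dimethyl H3K9 product captured on neutravidin plate; 0% = median of DMSO wells and 100% = 0.3 times that DMSO median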
# SR-BI DiI-HDL act: enhances SR-BI lipid uptake from DiI-HDL | CHO ldlA[mSR-BI] cells, DiI-HDL uptake fluorescence, 3 h; 100 = double the neutral-control signal | activation, % at 12.5 µM | 320,000 compounds, 0.096% hits | AID 504775;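 active = mean replicate activation of at least 60% and every replicate at or above 60%; inconclusive = mean or all-replicate condition met, but not both; inactive = mean below 60% and not all replicates reaching 60%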;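 note: 0% = median plate neutral-control signal and 100% = twice that signal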
#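 system = CHO ldlA[mSR-BI] cells, LDL receptor-null, SR-BI overexpressing | medium = Ham's F12 with 0.5% BSA, HEPES 25 mM, pH 7.4 | probe or stimulus = DiI-HDL 10 µg/mL | compound dosing = single-point compound dose | incubation = compound exposure 3 h, 37 °C | technique = DiI fluorescence, bottom read | read-out = cell-associated DiI fluorescence as measure of HDL uptake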
# The depositor's hits bear a star; ? = inconclusive; . = no result shown.
SMILES,SR-BI HDL uptake,GAA850 FXN act,AHR act,JMJD2C inh,SR-BI DiI-HDL act
CC(=O)Nc1ccc(N=Cc2c(O)c(C(=O)Nc3ccccc3)cc3ccccc23)cc1,.,.,29.0,-1.4,.
COCc1nnc(NC(=O)c2sc3ccccc3c2Cl)s1,-5.6,-0.1,1.1,3.8,5.6
COc1ccc(C(=O)Nc2cc(OC)c(Cl)cc2Cl)cc1,27.3,1.6,49.6*,29.8,-27.3
Cc1sc(NC(=S)Nc2ccc(F)cc2)c(C(N)=O)c1C,36.6,2.5,81.2*,11.4,-36.6
COc1cc(-c2noc(-c3cccs3)n2)cc(OC)c1OC,57.1,0.6,47.7*,-37.8,-57.1
CC(C)CC(=O)N/C(N)=N/c1nc2ccccc2o1,-3.6,2.9,-4.8,20.0,3.6
Cc1cc(C)c2[nH]c(C(=O)Nc3ccc4c(c3)OCO4)cc2c1,.,2.2,-2.0,34.9,.
O=C(Nc1ccc(Cl)c([N+](=O)[O-])c1)c1ccncc1,-8.4,-0.4,10.4,6.4,8.4
CCN(CC)C(=O)C1=C(C)N(CCC2=CCCCC2)C(=O)C(CC(=O)NCc2cccs2)C1 (stereo not drawn),.,-0.7,.,.,.
CSc1ccc(C#N)cc1NC(=O)c1ccccc1C,55.1,-1.2,28.4,32.9,-55.1
Cc1cc(/C=C(/C#N)c2nc3ccccc3[nH]2)c(C)n1-c1cc(C(=O)O)cc(C(=O)O)c1,1.3,0.0,.,-1.6,-1.3
CN(C)CCNC(=O)C12CC3(C)CC(C)(CC(C)(C3)C1)C2,5.1,1.8,-0.1,1.5,-5.1
CC1CC(C)CN(S(=O)(=O)c2ccc(NC(=S)NC(=O)c3ccccc3)cc2)C1 (stereo not drawn),9.5,-1.9,-0.5,6.9,-9.5
COc1ccc(O)c(/C=N/NC(=O)c2ccc(CSc3nc(C)cc(C)n3)cc2)c1,125.3*,-2.0,7.5,13.5,-125.3
O=C(Nc1ccc(F)cc1F)c1cncc(Br)c1,-16.2,1.1,37.6,13.4,16.2
CNc1ccc(N=Nc2cccc3ncccc23)cc1,36.6,-5.2,.,.,-36.6
COC(=O)C1=C(C)N(C)C(=O)NC1c1cc(Cl)cc(Cl)c1OC (stereo not drawn),27.1,-0.7,-2.0,2.2,-27.1
CC/C(O)=C1\C(=O)CC(c2ccccc2)CC1=NCCC(=O)O (stereo not drawn),6.6,0.6,-1.7,-4.6,-6.6
CCCOc1c(Cl)cc(C(=O)Nc2ccc3c(c2)OCO3)cc1OCC,78.3*,-1.5,11.5,17.6,-78.3
CC(C)CCn1c2ccccc2c2cc(CC(N)=O)ccc21,13.4,3.1,-1.1,3.1,-13.4
CCn1c(=O)c(C(=O)NC(C)C)c(O)c2ccccc21,-3.5,-0.4,76.1*,-3.3,3.5
CS(=O)(=O)Nc1ccc(-c2ccc(/C=C3\SC(N)=NC3=O)o2)cc1,25.3,0.8,57.6*,-8.5,-25.3
CCc1ccccc1N(C(=O)c1snc(C(N)=O)c1N)C(C(=O)NCC1CCCO1)c1ccc(C)o1 (stereo not drawn),-8.8,-1.1,79.1*,-21.7,8.8
CC(C)(C)c1ccc(S(=O)(=O)NNC(=O)c2cc3ccccc3[nH]2)cc1,-6.5,4.0,74.3*,9.0,6.5
COCCCNC(=O)c1c(N)n(-c2ccc3c(c2)OCO3)c2nc3ccccc3nc12,21.9,-3.1,51.9*,15.9,-21.9
SMILES,SR-BI HDL uptake,GAA850 FXN act,AHR act,JMJD2C inh,SR-BI DiI-HDL act
CCCS(=O)(=O)n1nc(-c2ccc(OC)cc2OC)cc1N,-14.7,1.4,62.2*,3.4,14.7
Cc1nc2scc(-c3cccs3)c2c(=O)[nH]1,-7.1,1.9,-0.8,-2.9,7.1
Cc1ccc(S(=O)(=O)/N=C2/C=C(Sc3ncn[nH]3)C(=O)c3ccccc32)c(C)c1,.,.,49.9*,25.8,.
COc1cc(NC(=O)c2ccccc2)c(OC)cc1Cl,86.0*,-2.9,68.9*,-2.8,-86.0
Cc1ccc(Cn2c(CCC(=O)O)nc3ncccc3c2=O)cc1,-18.3,2.0,.,2.9,18.3
CCOc1ccccc1NC(=O)c1cc(=O)[nH]c2ccc(S(=O)(=O)N3CCOCC3)cc12,-7.1,-2.0,56.7*,0.5,7.1
CCOC(=O)c1c(C)oc2cc(Br)c(OC(=O)N3CCOCC3)cc12,7.3,0.9,52.3*,3.7,-7.3
COc1ccc(CC(=O)NNc2ncnc3c2cnn3-c2ccccc2)cc1,9.3,4.0,51.1*,9.1,-9.3
CN1CCSc2ccc(C(=O)NCc3ccccc3)cc21,12.0,1.5,61.8*,-27.8,-12.0
Cc1nn(-c2ccccc2)c(C)c1/C=N/N1CCN(c2ccccn2)CC1,52.2,0.1,0.0,-5.8,-52.2
Cn1c(C(=O)NN)cc2cc(Oc3ccccc3)ccc21,78.5*,0.8,2.7,18.1,-78.5
Oc1ccc(C[C@H]2CNC(=S)N2CC2CCCN2C[C@H](Cc2ccc(O)cc2)N2C[C@H](Cc3ccc(O)cc3)N(CC3CCCCC3)C2=S)cc1 (stereo partly drawn),-183.3,1.8,.,.,183.4*
N#CCc1nn(-c2ccc(Cl)cc2)c(N)c1C#N,3.8,0.7,63.5*,-9.5,-3.8
Cn1c(N)c(C(=O)COC(=O)[C@H](Cc2ccccc2)N2C(=O)c3ccccc3C2=O)c(=O)n(C)c1=O,-5.8,2.1,57.6*,-8.6,5.8
Cc1cc(C)nc(Nc2cccc(Cl)c2)n1,-12.1,1.8,.,-2.6,12.1
CSc1ccccc1OCc1cc(C(=O)NCCn2nc(C)cc2C)no1,71.8*,1.9,22.2,-17.3,-71.8
Nc1c(C(=O)C2CC2)sc2nc(-c3ccccc3)cc(C(F)(F)F)c12,60.4,1.3,15.6,6.8,-60.4
Cc1cc(NC(=O)Nc2cccc(C)c2C)no1,-0.7,-0.8,51.6*,4.1,0.7
C[C@H](CO)N1C[C@H](C)[C@@H](CN(C)CC2CCCCC2)Oc2ccc(NS(C)(=O)=O)cc2C1=O,-32.8,2.2,-0.4,-3.6,32.8
CCOC(=O)CNC(=O)c1ccc(Br)s1,3.5,-0.1,1.9,-4.9,-3.5
COc1cccc(Nc2nc(-c3ccc4c(c3)OCCO4)cs2)c1,91.4*,-1.7,71.7*,8.9,-91.4
COc1cccc(/C=C/C(=O)Nc2cccc(C(C)=O)c2)c1OC,.,4.8,23.7,-5.3,.
c1csc(-c2nn3c(C4COc5ccccc5O4)nnc3s2)c1 (stereo not drawn),-17.4,7.1,61.8*,.,17.4
CC(C)(C)NC(=O)CCN(/N=C/c1ccccc1F)C1=NS(=O)(=O)c2ccccc21,-3.4,0.6,2.5,-6.3,3.4
